In ChEMBL document CHEMBL3526072 (Drug Metab Dispos, 2011):

Assays:
[1] = tested on: Rattus norvegicus; assay: Ratio of compound AUC to verapamil AUC in Sprague-Dawley rat treated with 10 mg/kg, po of verapamil; format: ADME, organism-based; parameters: dose 10 mg/kg, route oral; conditions: in vivo
[2] = tested on: Rattus norvegicus; assay: Ratio of compound AUC to verapamil AUC in streptozotocin-induced diabetes mellitus model of Sprague-Dawley rat treated with 10 mg/kg, po of verapamil; format: ADME, organism-based; parameters: dose 10 mg/kg, route oral; conditions: in vivo
[3] = Tmax in streptozotocin-induced diabetes mellitus model of Sprague-Dawley rat at 10 mg/kg, po; format: ADME, organism-based; parameters: dose 10 mg/kg, route oral; conditions: in vivo
[4] = Tmax in Sprague-Dawley rat portal vein plasma at 10 mg/kg, po; format: ADME, organism-based; parameters: dose 10 mg/kg, route oral
[5] = Tmax in streptozotocin-induced diabetes mellitus model of Sprague-Dawley rat portal vein plasma at 10 mg/kg, po; format: ADME, organism-based; parameters: dose 10 mg/kg, route oral
[6] = tested on: Liver; assay: Increase of CYP3A1 level in streptozotocin-induced diabetes mellitus model of Sprague-Dawley rat liver by Western blot analysis relative to wild type rat; format: ADME, tissue-based
Method in brief: (§1)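 Rats from the STZ 65 mg/kg i.p. protocol versus citrate-treated age-matched controls, day 35. Hepatic microsomes or duodenal and jejunal homogenates (20 µg protein) run on 10% SDS-PAGE and probed with mouse anti-rat CYP3A1 monoclonal and rabbit anti-rat CYP3A2 polyclonal antibodies; band densitometry expressed relative to controls; mean ± S.D., four rats.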

[7] = AUC (0 to 90 mins) in Sprague-Dawley rat portal vein plasma at 10 mg/kg, po; format: ADME, organism-based; parameters: time < 1.5 hr, dose 10 mg/kg, route oral
[8] = Tmax in Sprague-Dawley rat at 10 mg/kg, po; format: ADME, organism-based; parameters: dose 10 mg/kg, route oral; conditions: in vivo
[9] = Cmax in streptozotocin-induced diabetes mellitus model of Sprague-Dawley rat portal vein plasma at 10 mg/kg, po; format: ADME, organism-based; parameters: dose 10 mg/kg, route oral
[10] = tested on: Intestine; assay: Decrease of CYP3A1 level in streptozotocin-induced diabetes mellitus model of Sprague-Dawley rat intestine by Western blot analysis; format: ADME; method in brief: as §1
[11] = AUC (0 to 90 mins) in streptozotocin-induced diabetes mellitus model of Sprague-Dawley rat portal vein plasma at 10 mg/kg, po; format: ADME, organism-based; parameters: time < 1.5 hr, dose 10 mg/kg, route oral
[12] = tested on: Liver; assay: Increase of CYP3A2 level in streptozotocin-induced diabetes mellitus model of Sprague-Dawley rat liver by Western blot analysis relative to wild type rat; format: ADME, tissue-based; method in brief: as §1
[13] = Cmax in Sprague-Dawley rat portal vein plasma at 10 mg/kg, po; format: ADME, organism-based; parameters: dose 10 mg/kg, route oral
[14] = tested on: Intestine; assay: Decrease of CYP3A2 level in streptozotocin-induced diabetes mellitus model of Sprague-Dawley rat intestine by Western blot analysis; format: ADME; method in brief: as §1

Ratio AUC [1] | Ratio AUC [2] | Tmax [3] [min] | Tmax [4] [min] | Tmax [5] [min] | Activity [6] [%] | AUC(0-t) at 1.5 h [7] [ng·h/mL] | Tmax [8] [min] | Cmax [9] [ng/mL] | AUC(0-t) at 1.5 h [11] [ng·h/mL] | Activity [12] [%] | Cmax [13] [ng/mL] | Structure (SMILES) | Activity [10] | Activity [14]
0.69 | 0.43 | – | – | – | – | – | – | – | – | – | – | COc1ccc(CCNCCCC(C#N)(c2ccc(OC)c(OC)c2)C(C)C)cc1OC.Cl (centres undefined) | – | –
– | – | 21.7 | 37.5 | 30 | 50 | 1460 | 34 | 5830 | 7030 | 151 | 1440 | COc1ccc(CCN(C)CCCC(C#N)(c2ccc(OC)c(OC)c2)C(C)C)cc1OC (centres undefined) | Toxic | Toxic
